Laboratory results taken from ChEMBL document CHEMBL4177753, “Structural Modification of Natural Product Ganomycin I Leading to Discovery of a α-Glucosidase and HMG-CoA Reductase Dual Inhibitor Improving Obesity and Metabolic Dysfunction in Vivo” (J Med Chem, 2018).
The source made the active and inactive calls. No cut-off for these calls is given here.

What was measured:
[1] = system: Mus musculus; assay: Hypolipidemic activity in ob/ob mouse assessed as decrease in plasma triglyceride levels at 3 mg/kg administered daily via oral gavage for 31 days relative to vehicle-treated control; assay type: functional; set-up: scale not given: the % may be the effect or the level left
[2] = system: Mus musculus; assay: Hypolipidemic activity in ob/ob mouse assessed as decrease in liver LDL-C levels at 0.3 to 3 mg/kg administered daily via oral gavage for 31 days; assay type: functional, organism-based
[3] = system: Mus musculus; assay: Hypoglycemic activity in ob/ob mouse assessed as decrease in HbA1c levels administered daily via oral gavage for 31 days; assay type: functional, organism-based
How it was run: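 Male ob/ob mice, n = 10 per group, daily gavage at 0.3, 1.0 or 3.0 mg/kg in soybean vehicle. Fasting and free-diet blood glucose and HbA1c measured.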

[4] = system: Mus musculus; assay: Downregulation of Nos2 mRNA expression in ob/ob mouse ileum at 3 mg/kg administered daily via oral gavage for 31 days by RNA-seq analysis; assay type: functional, organism-based
[5] = Half life in Sprague-Dawley rat at 2 mg/kg, po; assay type: ADME, organism-based; conditions: in vivo
How it was run: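 Male Sprague-Dawley rats (n = 6, 0.21–0.23 kg), single oral dose 2.0 mg/kg. Orbital blood sampled 0–16 h into heparinized tubes. Plasma was protein-precipitated with methanol, with internal standard added. Quantified by UPLC-ESI(+)-QTOF-MS in SIM mode on a C18 column with a methanol/0.3% formic acid water gradient. Linear range 0.54–107 ng/ml.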

[6] = system: Mus musculus; assay: Hypolipidemic activity in ob/ob mouse assessed as decrease in serum total cholesterol levels administered daily via oral gavage for 31 days; assay type: functional, organism-based
[7] = system: Mus musculus; assay: Toxicity in C57BL/6J mouse assessed as effect on body weight at 30 mg/kg administered daily via oral gavage for 3 months; assay type: organism-based; conditions: in vivo
How it was run: (§1)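 Long-term safety study in C57BL/6J mice, 20 male and 20 female, sorted by gender, blood glucose and body weight into four groups (n = 10 each). Treated groups of each sex got 30.0 mg/kg daily by oral gavage in soybean vehicle. Vehicle groups got an equal volume of soybean. Dosing ran three months, with behavior, survival, body weight, blood glucose, liver function and organ coefficients recorded.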

[8] = system: Mus musculus; assay: In vivo inhibition of alpha-glucosidase activity in ob/ob mouse assessed as reduction of blood glucose AUC at 0.3 to 3 mg/kg administered daily via oral gavage for 30 days by OSTT; assay type: functional, organism-based
How it was run: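 Male ob/ob mice given 0.3–3.0 mg/kg daily by gavage; after overnight fast, sucrose (OSTT) or maltose (OMTT) 4.0 g/kg given orally; blood glucose by glucose meter at 0, 40, 80 and 120 min; AUC calculated from the time course.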

[9] = system: Mus musculus; assay: Hypolipidemic activity in ob/ob mouse assessed as decrease in fat deposition in liver at 3 mg/kg administered daily via oral gavage for 31 days by […] staining-based microscopic method; assay type: functional, organism-based
How it was run: (§2)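 Male ob/ob mice dosed by gavage (soybean vehicle); liver and abdominal white adipose tissue fixed in 10% formaldehyde-PBS pH 7.4, paraffin-embedded, sectioned, stained with H&E, Oil Red O or sirius red, and examined by light microscopy.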

[10] = system: Mus musculus; assay: Hypolipidemic activity in antibiotic-treated ob/ob mouse assessed as decrease in plasma free fatty acid levels at 3 mg/kg administered daily via oral gavage for 3 weeks; assay type: functional, organism-based
How it was run: (§3)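 Male ob/ob mice pretreated three weeks with ampicillin (1 g/L), vancomycin, neomycin, gentamycin and erythromycin. Groups of n = 8 given 3.0 mg/kg/day orally in soybean vehicle versus vehicle. Plasma and hepatic lipids, fasting glucose, OGTT (glucose 2 g/kg after overnight fast) and HbA1c measured.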

[11] = system: Mus musculus; assay: Upregulation of Muc-1 mRNA expression in ob/ob mouse ileum at 3 mg/kg administered daily via oral gavage for 31 days by RNA-seq analysis; assay type: functional, organism-based
[12] = system: Mus musculus; assay: Reduction of plasma LPS levels in ob/ob mouse at 1 mg/kg administered daily via oral gavage for 31 days by ELISA relative to vehicle-treated control; assay type: functional; set-up: scale not given: the % may be the effect or the level left
How it was run: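 Male ob/ob mice treated daily by gavage (soybean vehicle); plasma LPS and TNF-α quantified by ELISA kits. For antibiotic groups, ob/ob mice first received an oral antibiotic cocktail (ampicillin 1 g/L, vancomycin, neomycin, gentamycin, erythromycin) for three weeks, then 3.0 mg/kg/day; n = 8 per group.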

[13] = system: Mus musculus; assay: Antifibrotic activity in ob/ob mouse assessed as decrease in TGF-beta1 expression in liver at 3 mg/kg administered daily via oral gavage for 31 days by immunohistochemical staining-based microscopic method; assay type: functional, organism-based
[14] = system: Mus musculus; assay: Toxicity in C57BL/6J mouse assessed as effect on organ coefficients at 30 mg/kg administered daily via oral gavage for 3 months; assay type: organism-based; conditions: in vivo; how it was run: as §1
[15] = system: Mus musculus; assay: Hypolipidemic activity in ob/ob mouse assessed as decrease in plasma triglyceride levels administered daily via oral gavage for 31 days; assay type: functional, organism-based
[16] = system: Mus musculus; assay: Toxicity in C57BL/6J mouse assessed as effect on survival at 30 mg/kg administered daily via oral gavage for 3 months; assay type: organism-based; conditions: in vivo; how it was run: as §1
[17] = system: Mus musculus; assay: Antiobesity activity in ob/ob mouse assessed as reduction in absolute fat mass at 3 mg/kg administered daily via oral gavage for 31 days; assay type: functional, organism-based
How it was run: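 Male ob/ob mice, n = 10 per group, grouped by blood glucose and body weight. Daily gavage at 0.3, 1.0 or 3.0 mg/kg in soybean vehicle, with soybean vehicle controls and C57BL/6J controls. Body weight, cumulative food intake, LEE index, fat mass and lean mass recorded. Mean ± SEM, one-way ANOVA with Tukey test.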

[18] = system: Lachnospiraceae; assay: Increase in Lachnospiraceae levels in cecum of ob/ob mouse assessed as increase in level of gut butyrate at 3 mg/kg administered daily via oral gavage for 31 days by GC-MS analysis; assay type: functional, organism-based
How it was run: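 Feces collected from ob/ob mice after 3.0 mg/kg gavage treatment; samples lyophilized, ground, 40 mg powder extracted with 1 mL MeOH, sonicated, centrifuged; supernatant analysed for short-chain fatty acids by GC-MS.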

[19] = system: Mus musculus; assay: Upregulation of ZO-1 mRNA expression in ob/ob mouse ileum at 3 mg/kg administered daily via oral gavage for 31 days by RNA-seq analysis; assay type: functional, organism-based
[20] = system: Mus musculus; assay: Upregulation of Pparg mRNA expression in ob/ob mouse ileum at 3 mg/kg administered daily via oral gavage for 31 days by RNA-seq analysis; assay type: functional, organism-based
[21] = Tmax in Sprague-Dawley rat at 2 mg/kg, po; assay type: ADME, organism-based; conditions: in vivo
How it was run: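 Six male Sprague-Dawley rats (0.21–0.23 kg) dosed orally at 2.0 mg/kg; blood from orbital vein at 0–16 h into heparinized tubes; plasma protein precipitated with methanol plus internal standard. Quantified by UPLC–Q-TOF MS, ESI positive, single ion monitoring (m/z 367.2637); linear range 0.54–107 ng/ml.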

[22] = system: Mus musculus; assay: Hypolipidemic activity in ob/ob mouse assessed as decrease in macrosteatosis at 3 mg/kg administered daily via oral gavage for 31 days by hematoxylin-eosin staining-based microscopic method; assay type: functional, organism-based; how it was run: as §2
[23] = system: Selenomonas; assay: Decrease in Selenomonas levels in cecum of ob/ob mouse at 3 mg/kg administered daily via oral gavage for 31 days by 16S rRNA gene high-throughput sequencing method; assay type: functional, organism-based
How it was run: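 Male ob/ob mice dosed daily by gavage at 1.0 or 3.0 mg/kg, compared with vehicle group. DNA extracted from about 150 mg caecum contents. 16S rRNA V3–V4 region amplified and sequenced on Illumina HiSeq PE250. Community compared by NMDS/MRPP; discriminant taxa identified by LEfSe.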

[24] = system: Mus musculus; assay: Hypolipidemic activity in antibiotic-treated ob/ob mouse assessed as decrease in hepatic triglycerides levels at 3 mg/kg administered daily via oral gavage for 3 weeks; assay type: functional, organism-based; how it was run: as §3

SMILES: CC(C)=CCC/C(C)=C/CCC1=C[C@H](c2ccc(C(C)(C)C)cc2)OC1=O
- Activity [1]: 47%
- Activity [2]: Active
- Activity [3]: Dose-dependent effect
- Activity [4]: Active
- half-life [5]: 1.8 h
- Activity [6]: Dose-dependent effect
- Activity [7]: Non-Toxic
- inhibition [8]: Active
- Activity [9]: Active
- Activity [10]: inactive
- Activity [11]: Active
- Activity [12]: 29.8%
- Activity [13]: Active
- Activity [14]: Non-Toxic
- Activity [15]: Dose-dependent effect
- Activity [16]: Non-Toxic
- Activity [17]: Active
- Activity [18]: Active
- Activity [19]: Active
- Activity [20]: Active
- Tmax [21]: 7 h
- Activity [22]: Active
- Activity [23]: Active
- Activity [24]: inactive
